Values joined by “and” are separate entries in the source; they are usually repeats but may differ in a detail not shown here. Equal entries are not always repeated.
System: U2OS
Experiment: Multiplex assay against U2OS
Format: toxicity, cell-based
Conditions: human
Summary of the method: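 Four dyes were applied at seeding to live cells: Hoechst33342, BioTracker Green Microtubule Cytoskeleton Dye, MitoTracker Red and Annexin V Alexa Fluor 680. Imaging after compound addition used a CQ1 microscope at 37°C and 5% CO2. CellPathfinder machine-learning gating then sorted cells into Hoechst high-intensity objects or normal cells, normal cells into healthy, pyknosed or fragmented nuclei, and pyknosed cells into mitotic or apoptotic, with tubulin, mitochondrial-mass and membrane-permeability phenotypes given as per cents of healthy-nucleus cells.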

[1] = 12 h, 1 µM, compound concentration 1 uM
[2] = 12 h, 10 µM, compound concentration 10 uM
[3] = 24 h, 1 µM, compound concentration 1 uM
[4] = 24 h, 10 µM, compound concentration 10 uM
[5] = 48 h, 1 µM, compound concentration 1 uM
[6] = 48 h, 10 µM, compound concentration 10 uM

CC(C)(C)c1cc(NC(=O)Nc2ccc(-c3cn4c(n3)sc3cc(OCCN5CCOCC5)ccc34)cc2)no1 [QUIZARTINIB]
Population Apoptotic (%) [1]: 48% and 78% | Population Fragmented Nuclei (%) [1]: 24% and 17% | Population Healthy Nuclei (%) [1]: 61% and 70% | Population Hoechst High Intensity Objects (%) [1]: 6% and 1% | Population Membrane Permeable-Phenotype (%) [1]: 13% and 6% | Population Mitochondria Different-Phenotype (%) [1]: 4% and 6% | Population Mitotic Cells (%) [1]: 51% and 21% | Population Normal (%) [1]: 93% and 98% | Population Pyknosed Nuclei (%) [1]: 14% and 11% | Population Tubulin-Different-Phenotype (%) [1]: 8% and 4% | Total Cell Count [1]: 213 and 119 | Population Apoptotic (%) [2]: 58% and 23% | Population Fragmented Nuclei (%) [2]: 30% and 11% | Population Healthy Nuclei (%) [2]: 47% and 65% | Population Hoechst High Intensity Objects (%) [2]: 13% and 6% | Population Membrane Permeable-Phenotype (%) [2]: 85% and 62% | Population Mitochondria Different-Phenotype (%) [2]: 26% and 33% | Population Mitotic Cells (%) [2]: 41% and 76% | Population Normal (%) [2]: 86% and 94% | Population Pyknosed Nuclei (%) [2]: 21% and 22% | Population Tubulin-Different-Phenotype (%) [2]: 76% and 54% | Total Cell Count [2]: 197 and 100 | Population Apoptotic (%) [3]: 57% and 62% | Population Fragmented Nuclei (%) [3]: 25% and 15% | Population Healthy Nuclei (%) [3]: 56% and 72% | Population Hoechst High Intensity Objects (%) [3]: 2% and 0% | Population Membrane Permeable-Phenotype (%) [3]: 15% and 9% | Population Mitochondria Different-Phenotype (%) [3]: 8% and 4% | Population Mitotic Cells (%) [3]: 42% and 37% | Population Normal (%) [3]: 97% and 99% | Population Pyknosed Nuclei (%) [3]: 17% and 12% | Population Tubulin-Different-Phenotype (%) [3]: 7% and 5% | Total Cell Count [3]: 234 and 134 | Population Apoptotic (%) [4]: 63% and 51% | Population Healthy Nuclei (%) [4]: 34% and 58% | Population Hoechst High Intensity Objects (%) [4]: 11% and 2% | Population Membrane Permeable-Phenotype (%) [4]: 55% and 40% | Population Mitochondria Different-Phenotype (%) [4]: 38% and 32% | Population Mitotic Cells (%) [4]: 36% and 48% | Population Normal (%) [4]: 88% and 97% | Population Pyknosed Nuclei (%) [4]: 30% | Population Tubulin-Different-Phenotype (%) [4]: 45% and 30% | Total Cell Count [4]: 195 and 96 | Population Apoptotic (%) [5]: 60% and 73% | Population Fragmented Nuclei (%) [5]: 21% and 16% | Population Healthy Nuclei (%) [5]: 61% and 72% | Population Hoechst High Intensity Objects (%) [5]: 3% and 2% | Population Membrane Permeable-Phenotype (%) [5]: 7% and 9% | Population Mitochondria Different-Phenotype (%) [5]: 2% and 7% | Population Mitotic Cells (%) [5]: 39% and 26% | Population Normal (%) [5]: 96% and 97% | Population Pyknosed Nuclei (%) [5]: 16% and 10% | Population Tubulin-Different-Phenotype (%) [5]: 3% and 6% | Total Cell Count [5]: 297 and 180 | Population Apoptotic (%) [6]: 72% and 56% | Population Fragmented Nuclei (%) [6]: 33% and 19% | Population Healthy Nuclei (%) [6]: 25% and 48% | Population Hoechst High Intensity Objects (%) [6]: 9% and 5% | Population Membrane Permeable-Phenotype (%) [6]: 41% and 35% | Population Mitochondria Different-Phenotype (%) [6]: 33% | Population Mitotic Cells (%) [6]: 27% and 43% | Population Normal (%) [6]: 90% and 94% | Population Pyknosed Nuclei (%) [6]: 40% and 32% | Population Tubulin-Different-Phenotype (%) [6]: 33% and 28% | Total Cell Count [6]: 219 and 98

Nc1nc(CC(=O)Nc2ccc(CCNC[C@H](O)c3ccccc3)cc2)cs1 [MIRABEGRON]
Population Apoptotic (%) [1]: 86% and 100% | Population Fragmented Nuclei (%) [1]: 24% and 13% | Population Healthy Nuclei (%) [1]: 62% and 74% | Population Hoechst High Intensity Objects (%) [1]: 1% and 0% | Population Membrane Permeable-Phenotype (%) [1]: 6% and 5% | Population Mitochondria Different-Phenotype (%) [1]: 3% and 2% | Population Mitotic Cells (%) [1]: 13% and 0% | Population Normal (%) [1]: 98% and 99% | Population Pyknosed Nuclei (%) [1]: 12% | Population Tubulin-Different-Phenotype (%) [1]: 4% and 5% | Total Cell Count [1]: 240 and 107 | Population Apoptotic (%) [2]: 86% and 66% | Population Fragmented Nuclei (%) [2]: 18% and 21% | Population Healthy Nuclei (%) [2]: 70% and 71% | Population Hoechst High Intensity Objects (%) [2]: 1% and 0% | Population Membrane Permeable-Phenotype (%) [2]: 6% and 7% | Population Mitochondria Different-Phenotype (%) [2]: 2% and 3% | Population Mitotic Cells (%) [2]: 13% and 33% | Population Normal (%) [2]: 98% and 99% | Population Pyknosed Nuclei (%) [2]: 11% and 6% | Population Tubulin-Different-Phenotype (%) [2]: 4% and 1% | Total Cell Count [2]: 319 and 136 | Population Apoptotic (%) [3]: 82% and 58% | Population Fragmented Nuclei (%) [3]: 21% and 11% | Population Healthy Nuclei (%) [3]: 70% and 79% | Population Hoechst High Intensity Objects (%) [3]: 2% and 0% | Population Membrane Permeable-Phenotype (%) [3]: 4% and 9% | Population Mitochondria Different-Phenotype (%) [3]: 2% and 3% | Population Mitotic Cells (%) [3]: 17% and 41% | Population Normal (%) [3]: 97% and 99% | Population Pyknosed Nuclei (%) [3]: 8% and 9% | Population Tubulin-Different-Phenotype (%) [3]: 3% and 7% | Total Cell Count [3]: 289 and 125 | Population Apoptotic (%) [4]: 86% and 76% | Population Fragmented Nuclei (%) [4]: 17% and 20% | Population Healthy Nuclei (%) [4]: 75% and 71% | Population Hoechst High Intensity Objects (%) [4]: 1% | Population Membrane Permeable-Phenotype (%) [4]: 5% and 9% | Population Mitochondria Different-Phenotype (%) [4]: 3% and 5% | Population Mitotic Cells (%) [4]: 13% and 23% | Population Normal (%) [4]: 98% | Population Pyknosed Nuclei (%) [4]: 7% | Population Tubulin-Different-Phenotype (%) [4]: 3% and 4% | Total Cell Count [4]: 405 and 167 | Population Apoptotic (%) [5]: 84% and 78% | Population Fragmented Nuclei (%) [5]: 17% and 12% | Population Healthy Nuclei (%) [5]: 72% and 74% | Population Hoechst High Intensity Objects (%) [5]: 2% | Population Membrane Permeable-Phenotype (%) [5]: 4% and 8% | Population Mitochondria Different-Phenotype (%) [5]: 3% | Population Mitotic Cells (%) [5]: 15% and 21% | Population Normal (%) [5]: 97% | Population Pyknosed Nuclei (%) [5]: 9% and 13% | Population Tubulin-Different-Phenotype (%) [5]: 3% and 7% | Total Cell Count [5]: 394 and 179 | Population Apoptotic (%) [6]: 87% and 70% | Population Fragmented Nuclei (%) [6]: 14% | Population Healthy Nuclei (%) [6]: 74% and 78% | Population Hoechst High Intensity Objects (%) [6]: 2% | Population Membrane Permeable-Phenotype (%) [6]: 5% and 3% | Population Mitochondria Different-Phenotype (%) [6]: 2% and 3% | Population Mitotic Cells (%) [6]: 12% and 29% | Population Normal (%) [6]: 97% | Population Pyknosed Nuclei (%) [6]: 10% and 7% | Population Tubulin-Different-Phenotype (%) [6]: 2% and 1% | Total Cell Count [6]: 534 and 232
